Data from the M2OR odorant receptor database.

Legend:
Settings in all cases: stereoisomer not certain
[1] = biological target: T1, OR51L1 (Homo sapiens) (UniProt Q8NGJ5)
T1 sequence (whole entry): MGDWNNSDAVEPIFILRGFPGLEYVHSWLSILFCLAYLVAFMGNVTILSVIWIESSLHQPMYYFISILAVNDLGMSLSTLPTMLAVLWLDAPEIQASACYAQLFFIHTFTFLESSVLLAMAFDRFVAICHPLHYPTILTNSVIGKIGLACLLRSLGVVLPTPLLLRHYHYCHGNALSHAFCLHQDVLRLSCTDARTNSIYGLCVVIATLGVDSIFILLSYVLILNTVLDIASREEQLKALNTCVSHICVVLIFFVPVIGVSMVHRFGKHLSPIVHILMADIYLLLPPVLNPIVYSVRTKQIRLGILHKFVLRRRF
How it was run: (§1)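 Assay methods differ from source to source, frequently being transient luciferase assays in mammalian cell lines. For each receptor–molecule pair, the label responsive (active) applies when the original authors judged the measured signal statistically different from baseline, and non-responsive (inactive) applies otherwise.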

[2] = biological target: OR51F1 (Homo sapiens) (UniProt A6NGY5)
How it was run: as §1

[3] = biological target: OR51F2 (Homo sapiens) (UniProt Q8NH61)
How it was run: as §1

[4] = biological target: OR51G1 (Homo sapiens) (UniProt Q8NGK1)
How it was run: as §1

[5] = biological target: OR51G2 (Homo sapiens) (UniProt Q8NGK0)
How it was run: as §1

[6] = biological target: OR51H1 (Homo sapiens) (UniProt Q8NH63)
How it was run: as §1

[7] = biological target: OR51I1 (Homo sapiens) (UniProt Q9H343)
How it was run: as §1

[8] = biological target: OR51I2 (Homo sapiens) (UniProt Q9H344)
How it was run: as §1

[9] = biological target: OR51J1 (Homo sapiens) (UniProt Q9H342)
How it was run: as §1

[10] = biological target: OR51M1 (Homo sapiens) (UniProt Q9H341)
How it was run: as §1

Measured: odorant receptor agonist call

Sequence of OR51M1 (Homo sapiens) (Q9H341 whole entry): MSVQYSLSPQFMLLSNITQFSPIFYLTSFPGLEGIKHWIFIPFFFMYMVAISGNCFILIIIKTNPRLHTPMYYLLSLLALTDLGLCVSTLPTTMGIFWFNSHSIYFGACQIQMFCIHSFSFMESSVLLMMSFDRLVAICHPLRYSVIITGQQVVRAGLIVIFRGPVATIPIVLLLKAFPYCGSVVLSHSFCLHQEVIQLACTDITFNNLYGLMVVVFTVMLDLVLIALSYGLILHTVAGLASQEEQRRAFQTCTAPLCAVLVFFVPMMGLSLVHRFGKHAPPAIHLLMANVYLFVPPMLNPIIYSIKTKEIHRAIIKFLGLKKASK
Sequence of OR51I1 (Homo sapiens) (Q9H343 whole entry): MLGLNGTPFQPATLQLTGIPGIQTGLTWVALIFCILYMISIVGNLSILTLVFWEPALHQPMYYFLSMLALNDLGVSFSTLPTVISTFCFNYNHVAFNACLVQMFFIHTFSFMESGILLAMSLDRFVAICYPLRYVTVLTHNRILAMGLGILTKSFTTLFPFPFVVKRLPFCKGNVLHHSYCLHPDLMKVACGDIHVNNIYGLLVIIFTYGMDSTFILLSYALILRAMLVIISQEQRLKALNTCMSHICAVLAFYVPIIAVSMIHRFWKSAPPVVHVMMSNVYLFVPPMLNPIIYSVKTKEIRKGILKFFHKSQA
Sequence of OR51J1 (Homo sapiens) (Q9H342 whole entry): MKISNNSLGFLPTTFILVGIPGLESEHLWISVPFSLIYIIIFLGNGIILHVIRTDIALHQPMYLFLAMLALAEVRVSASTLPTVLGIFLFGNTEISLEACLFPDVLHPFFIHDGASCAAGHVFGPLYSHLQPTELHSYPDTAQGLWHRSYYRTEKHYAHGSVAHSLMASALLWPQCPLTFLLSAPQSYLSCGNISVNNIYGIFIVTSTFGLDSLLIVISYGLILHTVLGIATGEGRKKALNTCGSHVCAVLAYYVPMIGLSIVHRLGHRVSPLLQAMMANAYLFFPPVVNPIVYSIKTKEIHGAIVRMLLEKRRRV
Sequence of OR51G1 (Homo sapiens) (Q8NGK1 whole entry): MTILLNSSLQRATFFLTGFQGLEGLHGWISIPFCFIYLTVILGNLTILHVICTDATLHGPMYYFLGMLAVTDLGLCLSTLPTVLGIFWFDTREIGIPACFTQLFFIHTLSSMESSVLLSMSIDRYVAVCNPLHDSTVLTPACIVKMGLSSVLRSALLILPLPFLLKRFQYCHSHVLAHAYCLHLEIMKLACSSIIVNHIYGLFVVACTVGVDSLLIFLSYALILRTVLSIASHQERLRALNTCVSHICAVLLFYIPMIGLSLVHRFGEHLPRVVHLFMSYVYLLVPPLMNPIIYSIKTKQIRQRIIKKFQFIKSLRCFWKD
Sequence of OR51I2 (Homo sapiens) (Q9H344 whole entry): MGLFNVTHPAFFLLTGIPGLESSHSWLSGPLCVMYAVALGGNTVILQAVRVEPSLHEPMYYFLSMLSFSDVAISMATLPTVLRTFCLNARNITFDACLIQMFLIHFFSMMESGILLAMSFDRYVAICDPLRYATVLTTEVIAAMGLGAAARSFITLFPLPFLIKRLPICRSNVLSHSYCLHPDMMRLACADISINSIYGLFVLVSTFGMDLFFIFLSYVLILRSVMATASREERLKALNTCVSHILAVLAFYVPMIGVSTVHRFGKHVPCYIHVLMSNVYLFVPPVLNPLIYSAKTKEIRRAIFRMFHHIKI
Sequence of OR51G2 (Homo sapiens) (Q8NGK0 whole entry): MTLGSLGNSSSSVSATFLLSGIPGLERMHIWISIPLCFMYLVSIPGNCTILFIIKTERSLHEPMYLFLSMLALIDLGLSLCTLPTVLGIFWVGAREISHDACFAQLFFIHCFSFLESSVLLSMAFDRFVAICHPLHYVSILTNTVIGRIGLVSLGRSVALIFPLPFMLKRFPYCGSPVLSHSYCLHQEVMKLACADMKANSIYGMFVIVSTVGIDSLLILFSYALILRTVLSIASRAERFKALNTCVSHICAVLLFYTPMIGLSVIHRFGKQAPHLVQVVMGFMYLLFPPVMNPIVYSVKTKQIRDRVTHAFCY
Sequence of OR51F2 (Homo sapiens) (Q8NH61 whole entry): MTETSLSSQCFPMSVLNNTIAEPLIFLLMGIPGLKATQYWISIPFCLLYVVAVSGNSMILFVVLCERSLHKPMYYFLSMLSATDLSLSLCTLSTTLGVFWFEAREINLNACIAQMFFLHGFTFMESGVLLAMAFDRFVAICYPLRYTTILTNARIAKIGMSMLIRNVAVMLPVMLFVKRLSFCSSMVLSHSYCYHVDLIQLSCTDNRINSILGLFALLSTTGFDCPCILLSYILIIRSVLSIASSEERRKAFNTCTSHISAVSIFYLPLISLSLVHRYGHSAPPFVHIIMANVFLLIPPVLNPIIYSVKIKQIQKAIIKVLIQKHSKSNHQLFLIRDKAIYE
Sequence of OR51F1 (Homo sapiens) (A6NGY5 whole entry): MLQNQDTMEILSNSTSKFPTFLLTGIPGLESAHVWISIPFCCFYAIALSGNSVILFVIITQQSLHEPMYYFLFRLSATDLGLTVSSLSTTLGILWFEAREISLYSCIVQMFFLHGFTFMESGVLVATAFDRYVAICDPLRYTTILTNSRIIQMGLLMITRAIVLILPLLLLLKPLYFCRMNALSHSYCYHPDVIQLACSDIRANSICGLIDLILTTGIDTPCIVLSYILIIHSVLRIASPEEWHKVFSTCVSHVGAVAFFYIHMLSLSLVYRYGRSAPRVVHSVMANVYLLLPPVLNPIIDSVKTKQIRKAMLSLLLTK
Sequence of OR51H1 (Homo sapiens) (Q8NH63 whole entry): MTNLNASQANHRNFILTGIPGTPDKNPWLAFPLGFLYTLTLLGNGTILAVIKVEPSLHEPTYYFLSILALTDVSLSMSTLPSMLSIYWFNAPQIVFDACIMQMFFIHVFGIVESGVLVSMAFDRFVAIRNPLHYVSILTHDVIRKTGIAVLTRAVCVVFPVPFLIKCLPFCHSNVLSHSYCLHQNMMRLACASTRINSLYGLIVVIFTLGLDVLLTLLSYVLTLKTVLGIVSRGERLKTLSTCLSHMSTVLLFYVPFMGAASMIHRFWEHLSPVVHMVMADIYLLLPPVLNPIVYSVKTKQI

C=CCc1ccccc1
inactive: [1]

CCC1CCC(=O)O1 (stereo unspecified)
inactive: [1]

Cc1c([N+](=O)[O-])c(C)c([N+](=O)[O-])c(C(C)(C)C)c1[N+](=O)[O-]
inactive: all assays above

O=c1cc(O)c2ccccc2o1
inactive: [1]

C=CCOC(=O)Cc1ccccc1
active: [1]
not listed: [2] | [6]
inactive: all other assays above
